Data as given in ChEMBL document CHEMBL1177711, “Novel quinolizidinyl derivatives as antiarrhythmic agents: 2. Further investigation” (J Med Chem, 2010).
pEC50: −log10 of the molar value. Active and inactive are the calls of the source.

Legend:
[1] = test system: Aorta; assay: Vasorelaxant activity in potassium depolarized guinea pig aortic strip assessed as inhibition of calcium-induced contraction at 100 uM; assay type: functional; conditions: Cavia porcellus
[2] = Negative chronotropic activity against potassium-induced contraction in guinea pig left atrium assessed as decrease atrial rate; assay type: functional, tissue-based; conditions: Cavia porcellus, Cardiac atrium
[3] = Negative inotropic activity against potassium-induced contraction in guinea pig left atrium assessed as decrease in developed tension; assay type: functional, tissue-based; conditions: Cavia porcellus, Cardiac atrium
[4] = Negative inotropic activity against potassium-induced contraction in guinea pig left atrium assessed as decrease in developed tension at 10 uM relative to control; assay type: functional, Cavia porcellus, Cardiac atrium; set-up: scale not given: the % may be the effect or the level left
[5] = Antiarrhythmic activity in sinusoidal alternating current-induced guinea pig left atrium assessed as increase in current strength at which extra beats occur at 50 uM measured every 30 mins; assay type: functional, Cavia porcellus, Cardiac atrium
Outline: (§1)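 Isolated guinea pig left atria, electrically driven at 1 Hz, were exposed to sinusoidal alternating current to induce arrhythmia. The read-out was the rise in the ac-arrhythmia threshold over concentrations up to 100 μM.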

[6] = Negative chronotropic activity against potassium-induced contraction in guinea pig left atrium assessed as decrease atrial rate at 0.5 uM relative to control; assay type: functional, Cavia porcellus, Cardiac atrium; set-up: scale not given: the % may be the effect or the level left
[7] = test system: Aorta; assay: Vasorelaxant activity in potassium depolarized guinea pig aortic strip assessed as inhibition of calcium-induced contraction at 50 uM; assay type: functional; conditions: Cavia porcellus
[8] = Negative chronotropic activity against potassium-induced contraction in guinea pig left atrium assessed as decrease atrial rate at 50 uM relative to control; assay type: functional, Cavia porcellus, Cardiac atrium; set-up: scale not given: the % may be the effect or the level left
[9] = Negative chronotropic activity against potassium-induced contraction in guinea pig left atrium assessed as decrease atrial rate at 100 uM relative to control; assay type: functional, Cavia porcellus, Cardiac atrium; set-up: scale not given: the % may be the effect or the level left
[10] = Antiarrhythmic activity in sinusoidal alternating current-induced guinea pig left atrium assessed as increase in current strength at which extra beats occur measured every 30 mins; assay type: functional, tissue-based; conditions: Cavia porcellus, Cardiac atrium, 0.5 h; outline: as §1
[11] = Cardioprotective effect in Langendorff perfused guinea pig spontaneously beating […] assessed as duration of ventricular action potential at 10 uM (RVb = 140 to 161 +/- 2 to 8 ms); assay type: functional, Cavia porcellus, Cardiac ventricle
Outline: (§2)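 Whole guinea pig hearts were Langendorff-perfused and their ECG recorded at graded concentrations. Intervals read were PR (atrioventricular conduction time), QT (ventricular action potential duration) and QRS (intraventricular conduction time).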

[12] = Cardioprotective effect in Langendorff perfused guinea pig spontaneously beating […] assessed as duration of ventricular action potential at 1 uM (RVb = 140 to 161 +/- 2 to 8 ms); assay type: functional, Cavia porcellus, Cardiac ventricle; outline: as §2
[13] = Cardioprotective effect in Langendorff perfused guinea pig spontaneously beating […] assessed as atrioventicular conduction time at 1 uM (RVb = 50 to 55 +/- 1 to 4 ms); assay type: functional; conditions: Cavia porcellus; outline: as §2
[14] = Cardioprotective effect in Langendorff perfused guinea pig spontaneously beating […] assessed as duration of ventricular action potential at 0.1 uM (RVb = 140 to 161 +/- 2 to 8 ms); assay type: functional, Cavia porcellus, Cardiac ventricle; outline: as §2
[15] = Cardioprotective effect in Langendorff perfused guinea pig spontaneously beating […] assessed as duration of ventricular action potential at 0.01 uM (RVb = 140 to 161 +/- 2 to 8 ms); assay type: functional, Cavia porcellus, Cardiac ventricle; outline: as §2
[16] = Cardioprotective effect in Langendorff perfused guinea pig spontaneously beating […] assessed as duration of ventricular action potential at 0.001 uM (RVb = 140 to 161 +/- 2 to 8 ms); assay type: functional, Cavia porcellus, Cardiac ventricle; outline: as §2
[17] = Cardioprotective effect in Langendorff perfused guinea pig spontaneously beating […] assessed as intraventicular conduction time at 10 uM (RVb = 19 to 24 +/- 1 to 2 ms); assay type: functional; conditions: Cavia porcellus; outline: as §2
[18] = Cardioprotective effect in Langendorff perfused guinea pig spontaneously beating […] assessed as intraventicular conduction time at 1 uM (RVb = 19 to 24 +/- 1 to 2 ms); assay type: functional; conditions: Cavia porcellus; outline: as §2
[19] = Cardioprotective effect in Langendorff perfused guinea pig spontaneously beating […] assessed as intraventicular conduction time at 0.1 uM (RVb = 19 to 24 +/- 1 to 2 ms); assay type: functional; conditions: Cavia porcellus; outline: as §2
[20] = Cardioprotective effect in Langendorff perfused guinea pig spontaneously beating […] assessed as intraventicular conduction time at 0.01 uM (RVb = 19 to 24 +/- 1 to 2 ms); assay type: functional; conditions: Cavia porcellus; outline: as §2
[21] = Cardioprotective effect in Langendorff perfused guinea pig spontaneously beating […] assessed as intraventicular conduction time at 0.001 uM (RVb = 19 to 24 +/- 1 to 2 ms); assay type: functional; conditions: Cavia porcellus; outline: as §2
[22] = Cardioprotective effect in Langendorff perfused guinea pig spontaneously beating […] assessed as atrioventicular conduction time at 10 uM (RVb = 50 to 55 +/- 1 to 4 ms); assay type: functional; conditions: Cavia porcellus; outline: as §2
[23] = Cardioprotective effect in Langendorff perfused guinea pig spontaneously beating […] assessed as atrioventicular conduction time at 0.1 uM (RVb = 50 to 55 +/- 1 to 4 ms); assay type: functional; conditions: Cavia porcellus; outline: as §2
[24] = Cardioprotective effect in Langendorff perfused guinea pig spontaneously beating […] assessed as atrioventicular conduction time at 0.01 uM (RVb = 50 to 55 +/- 1 to 4 ms); assay type: functional; conditions: Cavia porcellus; outline: as §2
[25] = Cardioprotective effect in Langendorff perfused guinea pig spontaneously beating […] assessed as atrioventicular conduction time at 0.001 uM (RVb = 50 to 55 +/- 1 to 4 ms); assay type: functional; conditions: Cavia porcellus; outline: as §2
[26] = test system: Heart; assay: Cardioprotective effect in Langendorff perfused guinea pig spontaneously beating […] assessed as heart rat at 0.001 uM (RVb = 175 to 190 +/- 5 to 11 bpm); assay type: functional, Cavia porcellus
[27] = test system: Heart; assay: Cardioprotective effect in Langendorff perfused guinea pig spontaneously beating […] assessed as heart rat at 0.01 uM (RVb = 175 to 190 +/- 5 to 11 bpm); assay type: functional, Cavia porcellus
[28] = test system: Heart; assay: Cardioprotective effect in Langendorff perfused guinea pig spontaneously beating […] assessed as heart rat at 0.1 uM (RVb = 175 to 190 +/- 5 to 11 bpm); assay type: functional, Cavia porcellus
[29] = test system: Heart; assay: Cardioprotective effect in Langendorff perfused guinea pig spontaneously beating […] assessed as heart rat at 1 uM (RVb = 175 to 190 +/- 5 to 11 bpm); assay type: functional, Cavia porcellus
[30] = test system: Heart; assay: Cardioprotective effect in Langendorff perfused guinea pig spontaneously beating […] assessed as heart rat at 10 uM (RVb = 175 to 190 +/- 5 to 11 bpm); assay type: functional, Cavia porcellus
[31] = species on record: Cavia porcellus; assay: Agonist activity at muscarinic M2 receptor in guinea pig left atrium assessed as negative ionotropic activity in presence of carbachol; assay type: functional, tissue-based; conditions: Cardiac atrium

Structure (SMILES): CCN(CC)CCNC(=O)c1ccc(N)cc1 [PROCAINAMIDE]
- inhibition at 100 µM [1]: 2%

Structure (SMILES): COc1ccc2c(c1)nc(-c1ccccc1)c(=O)n2C[C@H]1CCCN2CCCC[C@@H]12
- inhibition at 100 µM [1]: 11%
- pEC50 [2]: 4.82
- pEC50 [3]: 7.51
- Activity [4]: 85%
- Activity [5]: 30%

Structure (SMILES): Cc1cc(C(=O)c2ccccc2)cc(C)c1NC(=O)C[C@@H]1CCCN2CCCC[C@H]12
- Activity [6]: 70%

Structure (SMILES): CCN(CC)CC(=O)Nc1c(C)cccc1C [LIDOCAINE]
- inhibition at 50 µM [7]: 14%

Structure (SMILES): O=C(C[C@@H]1CCCN2CCCC[C@H]12)Nc1c(Cl)cccc1Cl
- inhibition at 100 µM [1]: 6%
- pEC50 [3]: 7.00
- Activity [8]: 15%
- Activity [5]: 32%

Structure (SMILES): Cc1cc(C(=O)c2ccccc2)ccc1NC(=O)C[C@@H]1CCCN2CCCC[C@H]12
- pEC50 [2]: 5.21
- pEC50 [3]: 7.36
- Activity [9]: 59%
- Activity [4]: 79%
- pEC50 [10]: 6.82
- Activity [5]: 64%
- Activity [11]: 170 ms
- Activity [12]: 162 ms
- AV conduction time [13]: 56 ms
- Activity [14]: 155 ms
- Activity [15]: 154 ms
- Activity [16]: 158 ms
- intraventricular conduction time [17]: 25 ms
- intraventricular conduction time [18]: 22 ms
- intraventricular conduction time [19]: 23 ms
- intraventricular conduction time [20]: 20 ms
- intraventricular conduction time [21]: 23 ms
- AV conduction time [22]: 57 ms
- AV conduction time [23]: 53 ms
- AV conduction time [24]: 54 ms
- AV conduction time [25]: 54 ms
- Activity [26]: 177 bpm
- Activity [27]: 171 bpm
- Activity [28]: 158 bpm
- Activity [29]: 145 bpm
- Activity [30]: 137 bpm

Structure (SMILES): C[N+](C)(C)CCOC(N)=O
- inhibition [31]: inactive

Structure (SMILES): C=C[C@H]1CN2CC[C@H]1C[C@@H]2[C@@H](O)c1ccnc2ccc(OC)cc12 [QUINIDINE]
- inhibition at 50 µM [7]: 30%
- AV conduction time [13]: 60 ms
- intraventricular conduction time [17]: 39 ms
- intraventricular conduction time [18]: 35 ms
- intraventricular conduction time [19]: 31 ms
- intraventricular conduction time [20]: 27 ms
- intraventricular conduction time [21]: 25 ms
- AV conduction time [22]: 70 ms
- AV conduction time [23]: 57 ms
- AV conduction time [24]: 54 ms
- AV conduction time [25]: 53 ms

Structure (SMILES): CCCCc1oc2ccccc2c1C(=O)c1cc(I)c(OCCN(CC)CC)c(I)c1
- AV conduction time [13]: 56 ms
- intraventricular conduction time [17]: 24 ms
- intraventricular conduction time [18]: 22 ms
- intraventricular conduction time [19]: 21 ms
- intraventricular conduction time [20]: 20 ms
- intraventricular conduction time [21]: 20 ms
- AV conduction time [22]: 58 ms
- AV conduction time [23]: 55 ms
- AV conduction time [24]: 55 ms
- AV conduction time [25]: 54 ms
